# Sampled rows, rich in hits. Any-hit rate of the full collection: about 1.5%.
# STAT1 inh: inhibitors of IFN-gamma induced STAT1 signaling. 200,000 compounds, 0.35% hits. NIH 3T3 STAT1-luciferase reporter, luminescence. inhibition, % at 5.5 µM;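 active = inhibition above a set limit, the mean inhibition across all tested compounds plus 3 SD, cut at about 34% in these data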;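 also: 0% = IFN-gamma with DMSO and 100% = IFN-gamma with 300 µM nifuroxazide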
# STAT3 inh: inhibitors of IL-6 induced STAT3 signaling; U3A cells, IL-6 STAT3-luciferase reporter, luminescence; host cell line lacks STAT1; inhibition, % at 5.5 µM; 190,000 compounds, 0.89% hits;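 active = inhibition above the mean inhibition across all screened compounds plus 3 SD, cut at about 44% in these data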;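 also: 0% = DMSO only wells and 100% = 100 µM nifuroxazide control wells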
# PPC-1+TRAIL kill: kills PPC-1 cancer cells in the presence of TRAIL; PPC-1 cells + TRAIL, ATPLite viability luminescence; cell killing (% activity), % at 4 µM or 5 µM; 220,000 compounds, 0.41% hits; AID 1443;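 active = cell killing above 50% in the first pass at 4 µM, then a duplicate retest at 5 µM averaging 50% or more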;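 also: plate controls were cells with TRAIL plus DMSO for no effect and medium-only wells lacking cells for full effect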
# Platelet DG rel: modulates dense granule release in human platelets; human platelet-rich plasma, SFLLRN dense granule ATP release, luminescence; inhibition, %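 (compounds screened at 7.5 µM in platelet-rich plasma)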; 300,000 compounds, 0.22% hits; AID 1663;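 active = mean replicate score, as percent of positive control, at or above 50; inconclusive = mean below 50 but at least one replicate at or above 50; inactive = mean and every replicate below 50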
# H9c2 TAG inh: triacylglycerol accumulation inhibition. H9c2 cells, Nile Red lipid (TAG) fluorescence; cells loaded with 200 µM oleic acid. inhibition, % at 12.5 µM. 230,000 compounds, 0.66% hits. AID 651582;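 active = pattern-corrected inhibition of lipid staining of at least 50% with the nuclear-stain viability signal not falling by more than 50%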;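 also: 0% = DMSO wells and 100% = triacsin C control wells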
# Hep lipid drop: hepatic lipid droplet formation modulation | AML12 mouse hepatocytes, oleate lipid droplets, BODIPY imaging | inhibition, % at 6.5 µM | 240,000 compounds, 0.4% hits;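 active = lipid droplet intensity inhibited by at least 50%, with more than 500 cells counted; inconclusive = wells with under 300 cells, treated as cytotoxic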
#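 Material – mouse AML12 hepatocyte cell line, fixed after treatment · Compound dosing – one dose, 6.5 µM compound · Times – compound with oleate, overnight · Measured by – Image-based BODIPY and DAPI two-channel analysis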
# * hit, by the source's call; ? = inconclusive; . = no result shown.
SMILES,STAT1 inh,STAT3 inh,PPC-1+TRAIL kill,Platelet DG rel,H9c2 TAG inh,Hep lipid drop
Cc1cccc(CSc2cccc3cccnc23)c1,-51.4,-17.4,21.6,3.3,50.4*,.
COc1ccc(OCc2cccc(C(=O)NN)c2)cc1,65.2*,97.8*,26.1,19.7,.,-4.0
CCCCCc1cc(=O)oc2c(C(CCN3CCCC(C)C3)c3ccc4c(c3)OCO4)c(OC)cc(OC)c12 (stereo unspecified),.,.,7.7,0.0,78.0*,-0.7
CCC(=O)OCCNc1cc(Sc2nccn2C)c2nonc2c1[N+](=O)[O-],3.2,-1.9,16.2,3.6,68.6*,3.9
[O-]/[N+](=C/c1ccc(F)cc1)c1ccc(Cl)cc1,-15.1,-17.3,6.5,57.2*,-2.5,18.5
O=C(Nc1ccc(S(=O)(=O)N2CCCCC2)cc1)c1ccc(CN2CCc3ccccc3C2)cc1,31.2,86.8*,18.7,-0.9,16.2,.
CC(C)(C)OC(=O)NCCCCCNC(=O)c1[nH]cnc1C(=O)Nc1cccc(Cl)c1,.,.,.,.,-25.8,.
CCN=C1NN=C(c2ccc(C)cc2)CS1,15.9,65.8*,-7.1,3.2,.,.
O=C(Nc1cc(C(F)(F)F)ccc1N1CCCCC1)C1=COCCO1,.,.,.,.,-9.8,.
N#Cc1c(N)[nH]c2ccc(Sc3ccccc3)cc12,.,.,.,.,54.4*,.
Cc1ccc2c(c1)COc1c3ccc(C(=O)NCC4CC4)cc3nn1-2,.,.,6.2,-4.7,.,.
COc1ccc(-c2noc(-c3ccc4c(c3)OCO4)n2)cc1,-23.8,17.3,29.1,2.3,8.3,.
CCC/C=C/c1ccc(CN2C(C(C)C)C(=O)N(Cc3cn(CC4CCCCC4)nn3)CCS2(=O)=O)cc1 (stereo unspecified),.,.,.,.,1.3,.
CCNC(=O)C1CCCN(C(=O)c2cc(F)cc(F)c2)CC1 (stereo unspecified),.,.,.,.,-16.1,.
CCCN(C(=O)CSc1nnc(-c2ccc3c(c2)OCO3)o1)C1CCS(=O)(=O)C1 (stereo unspecified),.,.,.,.,-14.5,.
COc1ccc2nc(NC(=O)C3CCCN(S(=O)(=O)c4c(C)noc4C)C3)sc2c1 (stereo unspecified),1.0,9.6,6.2,28.6,45.8,-37.6
CC1Cc2ccccc2N1C(=O)CN(C)CC(=O)Nc1ccc(F)cc1 (stereo unspecified),.,.,.,.,6.7,.
CN(C)c1ccc(NC(=S)c2ccccn2)cc1,68.3*,97.9*,69.2*,33.2,.,-1.9
c1ccc(NCCC2OCC3(CO2)COC(CCNc2ccccc2)OC3)cc1 (stereo unspecified),.,.,.,.,6.0,.
Nc1ccc2ncccc2c1,0.9,-12.3,14.5,-13.1,.,.
CCOC(=O)c1ccc(NC(=O)c2nc[nH]c2C(=O)NC)cc1,.,.,0.8,2.8,-10.8,2.2
c1ccc2c(-c3ccc4nncn4c3)cncc2c1,.,.,.,.,-3.2,.
NC1=NN=C(c2ccc3c(c2)OCCO3)CS1,49.1*,65.6*,22.9,-39.9,-1.1,1.8
CC(c1ccccc1)C(OC(=O)c1cccc([N+](=O)[O-])c1C(=O)O)c1ccccc1 (stereo unspecified),.,.,.,.,-16.0,.
O=C(Nc1ccc(N2CCCCCC2)cc1)c1ccccc1Cl,-53.1,-2.7,15.9,0.3,14.8,3.2
SMILES,STAT1 inh,STAT3 inh,PPC-1+TRAIL kill,Platelet DG rel,H9c2 TAG inh,Hep lipid drop
Cc1cccc(NC2(C(=O)O)CCCC2)c1,.,.,.,.,-5.5,.
CCOc1ccc(CNC(=O)CN2C(=O)CSc3ccc(S(=O)(=O)N4CCOCC4)cc32)cc1,.,.,.,.,-10.0,.
O=Cc1cc2cc3c(cc2nc1Cl)OCCO3,.,.,14.5,5.8,.,-3.4
O=C(c1ccccc1)N1CCSC1=S,-3.1,0.1,17.9,-4.5,7.3,.
COc1ccccc1/C=N/Nc1nccnc1Cl,-10.8,6.0,14.2,67.5*,.,15.5
Cc1ccc(C)c(C(=O)NC(C)CCc2ccccc2)c1 (stereo unspecified),9.2,9.2,14.4,-1.1,-1.8,-30.3
Cc1cc(C(=O)COC(=O)c2ccccc2O)c(C)n1Cc1cccs1,74.7*,104.3*,-1.6,9.4,.,-3.0
CC(C)CN1C(=O)/C(=C/c2c(N3CCc4ccccc4C3)nc3ccccn3c2=O)SC1=S,.,.,6.8,.,.,119.7*
C=C1[C@@H](O)[C@H](Cc2ccccc2)N(Cc2ccccc2Br)S1(=O)=O,.,.,.,.,5.8,.
Cc1ccc2nc(-c3ccc(NC(=O)COC(=O)c4ccc(Br)o4)cc3)sc2c1,-45.8,43.4*,49.5,.,.,-1.5
COc1ccccc1NC(=O)N1CCC(C(=O)c2ccc(F)cc2)CC1,-4.4,-2.2,11.8,-7.5,.,39.0
CCN1CCN(Cc2ccc(NC(=O)c3cc(NC(=O)c4cc(-c5ccc(OC)cc5)n[nH]4)cc(OC)c3)cc2C(F)(F)F)CC1,.,.,31.2,6.5,69.4*,6.7
CCCc1cc(-c2nc(N)ncc2-c2ccc3c(c2)OCCCO3)c(O)cc1OC,10.6,-1.3,3.5,69.6*,-0.1,2.3
CCOC(=O)CN1CC(C)(C)N(CC(=O)OCC)CC1(C)C,.,.,.,.,-2.1,.
CCOc1ncccc1C(=O)OCC(=O)Nc1c(C)cc(C)cc1C,3.0,5.4,-10.1,-1.0,-0.4,1.7
O=C(NCCO)c1ccc(-c2ccc3nncn3c2)cc1,.,.,.,.,10.9,.
CCCc1ccc(C(=O)O/N=C(\N)c2ccccn2)cc1,.,.,.,76.9*,-7.9,-2.5
Cc1ccc(S(=O)(=O)N2CCCC2C(=O)O)cc1 (stereo unspecified),-6.8,2.6,13.3,82.6*,.,.
COc1ccccc1C=NN=C(NN=Cc1ccccc1OC)NN=Cc1ccccc1OC,.,.,.,.,56.5*,.
CC(=O)c1ccc(NC(=O)c2noc3c2CCC3)cc1,52.6*,66.5*,35.0,11.5,-10.9,-2.2
CCCCCc1cc(=O)oc2c(C(CCN3CCCCC3)c3ccc4c(c3)OCO4)c(OC)cc(OC)c12 (stereo unspecified),.,.,-4.5,0.3,106.5*,25.0
CCC/C=C/c1ccc(CN2C(C(C)C)C(=O)N(Cc3cn(CCC4OCCO4)nn3)CCS2(=O)=O)cc1 (stereo unspecified),.,.,.,.,6.0,.
O=C(Nc1ccc(Cl)cc1)c1nc[nH]c1C(=O)NCCCCNC(=O)c1[nH]cnc1C(=O)Nc1ccc(Cl)cc1,.,.,.,.,110.4*,.
CSc1cc(C)n(-c2ccc(Cl)cc2)c(=S)c1C(C)=O,5.4,-0.6,1.7,6.9,1.7,8.7
C=CCN=C1NN=C(c2ccc3c(c2)OCCO3)CS1,63.6*,89.3*,31.3,9.7,4.0,-5.6
CC(=O)Nc1ccc2nc(-c3ccccn3)[nH]c2c1,-25.9,1.3,34.7,.,-5.9,.
CN(C)c1ccc(/C=C(\C#N)c2ccccn2)cc1,54.2*,98.9*,14.2,33.1,-14.4,0.4
Cc1ccc(-n2c(N)c(C#N)c(-c3ccccc3)c(C#N)c2=O)cc1,-9.8,-16.6,-10.7,87.5*,-4.7,-1.0
Cn1c(-c2cnn(-c3ccccc3)c2N)n[nH]c1=S,-2.8,25.3,24.7,61.0*,-13.3,12.7
COc1ccc2[nH]c(-c3ccc(C)cc3)cc(=O)c2c1,-26.6,39.5,72.7*,14.2,6.9,12.2

# Assay outcomes: PubChem, several laboratories
